Where “and” joins values, the source holds several entries; their conditions need not be identical. Equal entries are not always repeated. Where two headings read alike, the source gives them in different places.
What was measured:
recombinant TDP1 = recombinant TDP1 (Homo sapiens, UniProt Q9NUW8); test: Recombinant TDP1 gel-based assay; assay type: biochemical
How it was run: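 Gel-based cleavage assay: 1 nM 5′-[32P]-labeled single-stranded oligonucleotide with a 3′-phosphotyrosine (N14Y) incubated with 10 pM recombinant TDP1, ± inhibitor, 15 min, room temperature. Parallel reactions in HTS buffer: 1X PBS pH 7.4, 80 mM KCl, 0.01% Tween-20. Gels dried, PhosphorImager-scanned, quantified by densitometry.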

[1] = biological target: endogenous human TDP1 from whole cell extracts (DT40 hTDP1) (Homo sapiens, UniProt Q9NUW8); test: Whole cell extract; assay type: biochemical
endogenous human TDP1 from whole cell extracts (DT40 hTDP1), sequence (Q9NUW8 whole entry): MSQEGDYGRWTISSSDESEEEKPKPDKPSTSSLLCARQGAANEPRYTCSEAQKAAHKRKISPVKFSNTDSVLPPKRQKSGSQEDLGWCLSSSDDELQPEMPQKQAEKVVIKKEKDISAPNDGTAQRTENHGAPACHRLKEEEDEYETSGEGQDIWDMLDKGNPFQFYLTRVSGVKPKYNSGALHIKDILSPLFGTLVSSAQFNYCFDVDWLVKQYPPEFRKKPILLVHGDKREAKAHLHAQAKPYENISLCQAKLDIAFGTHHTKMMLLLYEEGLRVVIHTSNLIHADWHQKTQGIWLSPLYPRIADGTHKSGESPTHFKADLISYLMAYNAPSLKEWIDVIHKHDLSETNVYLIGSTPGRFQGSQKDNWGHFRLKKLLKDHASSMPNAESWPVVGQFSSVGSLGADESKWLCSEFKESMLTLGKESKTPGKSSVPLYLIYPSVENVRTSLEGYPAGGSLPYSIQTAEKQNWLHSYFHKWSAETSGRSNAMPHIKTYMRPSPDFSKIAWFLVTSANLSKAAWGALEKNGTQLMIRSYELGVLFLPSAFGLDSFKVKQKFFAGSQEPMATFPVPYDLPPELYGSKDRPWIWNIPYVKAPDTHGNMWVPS

recombinant human TDP2 = biological target: T1, recombinant human TDP2 (Homo sapiens, UniProt O95551); test: Recombinant TDP2 counter-screening assay; assay type: biochemical; details: for activity against TDP2 (in words): tested up to 111 µM
T1 sequence (O95551 1-362): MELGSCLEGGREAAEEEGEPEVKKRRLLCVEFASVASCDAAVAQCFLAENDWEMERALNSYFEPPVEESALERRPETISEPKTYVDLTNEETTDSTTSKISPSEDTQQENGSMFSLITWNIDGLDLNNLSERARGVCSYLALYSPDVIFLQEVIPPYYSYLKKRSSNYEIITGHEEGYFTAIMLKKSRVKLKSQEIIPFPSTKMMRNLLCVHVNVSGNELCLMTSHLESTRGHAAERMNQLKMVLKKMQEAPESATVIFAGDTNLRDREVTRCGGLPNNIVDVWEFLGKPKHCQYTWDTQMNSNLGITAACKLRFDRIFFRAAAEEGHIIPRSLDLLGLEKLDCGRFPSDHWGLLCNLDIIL
How it was run: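 Counter-screen: 1 nM α32P-cordycepin-3′-labeled 18-mer single-stranded oligonucleotide incubated with 25 pM recombinant human TDP2, ± inhibitor, 15 min, room temperature. Reactions terminated and processed as the TDP1 gel assays: gel run, PhosphorImager exposure, densitometry.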

DT40 hTDP1 cells = assay type: cell-based; details: 72 h
Chk2 = details: cited from earlier work
[2] = read-out: IC50 TDP1 REC, recombinant TDP1, WCE buffer

recombinant TDP1, sequence (Q9NUW8 whole entry): as the sequence (Q9NUW8 whole entry) above

SMILES | inhibition of REC-TDP1 (in words) (recombinant TDP1) | IC50 (recombinant TDP1; [2]) [µM] | activity against TDP2 (in words) (recombinant human TDP2) | cytotoxicity (DT40 hTDP1 cells) | synergistic effect in combination with CPT (DT40 hTDP1 cells) | further results
Cc1ccc(Nc2nn3c(=O)c4ccccc4nc3s2)cc1C [NCGC00183674] | inhibited REC-TDP1 at low micromolar concentrations | 12.1 ± 1.7 | only marginal activity against TDP2 at 111 µM | did not exhibit any cytotoxicity | no synergistic effect | IC50 ([1]; read-out: IC50 TDP1 WCE, WCE buffer): 51 µM and 59 µM; selectivity for TDP1 versus TDP2 (recombinant human TDP2): higher selectivity for TDP1; IC50 (recombinant human TDP2; read-out: IC50 TDP2 REC, recombinant TDP2): > 111 µM
O=C(O)c1ccc(-c2ccc(C=C3NC(=O)N(Cc4ccccc4F)C3=O)o2)cc1 [JLT048, 4-(5-[{[1-(2-fluorobenzyl)-2,5-dioxo-4-imidazolidinylidene]methyl]}-2furyl)benzoic acid] | inhibited REC-TDP1 at low micromolar concentrations |  | also inhibited TDP2, albeit with higher IC50 values | did not exhibit any cytotoxicity | no synergistic effect | IC50 (recombinant TDP1): 7.7 ± 1.8 µM; IC50 ([1]; IC50 TDP1 WCE, WCE buffer): 115 µM and 148 µM; IC50 (recombinant human TDP2): 32 ± 10 µM
CN[C@@H]1C[C@H]2O[C@@](C)([C@@H]1OC)n1c3ccccc3c3c4c(c5c6ccccc6n2c5c31)C(=O)N[C@H]4O [7-hydroxystaurosporine (UCN-01), 7-hydroxystaurosporine] |  |  |  |  |  | inhibition of Chk2 purified from cell extract by immunoprecipitation (Chk2): found to inhibit; inhibition of recombinant Chk2 enzyme (Chk2): ineffective
O=c1c2ccccc2nc2sc(Nc3ccc4c(c3)CCC4)nn12 [NCGC00183964] |  | 81 |  |  |  | reduction in potency, WCE buffer vs HTS buffer (recombinant TDP1; REC-TDP1): 25 fold
